{"source": "ChEMBL document CHEMBL1121947", "about": "(J Med Chem, 1982)", "key": {"[1]": {"experiment": "pKA value was determined; Experiment 1", "format": "physicochemical"}, "[2]": {"experiment": "pKA value was determined; Experiment 2", "format": "physicochemical"}, "[3]": {"target": "GABA-A receptor; anion channel", "experiment": "Inhibition of [3H]GABA binding to Gamma-aminobutyric acid receptor of rat brain synaptosomal membranes", "format": "cell membranes, Membrane", "outline": "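Rat brain synaptic membranes (0.8–1.2 mg protein) were incubated in triplicate for 5 min at 4 °C in 0.05 M Tris-citrate pH 7.1 with 5 nM [3H]GABA, plus 1 mM GABA or 100 µM test agent. Protein was measured by Lowry.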"}, "GABA transporter": {"target": "GABA transporter (Rattus norvegicus, UniProt P31647+P23978+P31646+P48056)", "experiment": "Inhibition of high affinity neuronal GABA uptake by synaptosomes of rat brain membrane", "format": "functional, subcellular"}}, "data": [{"smiles": "O=C(O)[C@H]1CNC[C@@H](O)C1", "values": [{"measurement": "pKa", "setting": "[1]", "value": 3.5}, {"measurement": "pKa", "setting": "[2]", "value": 8.9}, {"measurement": "IC50", "setting": "[3]", "value": "> 100", "unit": "µM"}, {"measurement": "IC50", "setting": "GABA transporter", "value": 173, "unit": "µM"}]}, {"smiles": "NCCCC(=O)O", "note": "[GAMMA-AMINOBUTYRIC ACID]", "values": [{"measurement": "pKa", "setting": "[1]", "value": 4}, {"measurement": "pKa", "setting": "[2]", "value": 10.7}]}, {"smiles": "CC(=O)N[C@@H]1CNC[C@H](C(=O)O)C1", "values": [{"measurement": "pKa", "setting": "[1]", "value": 3}, {"measurement": "pKa", "setting": "[2]", "value": 8.6}, {"measurement": "IC50", "setting": "[3]", "value": "> 100", "unit": "µM"}, {"measurement": "IC50", "setting": "GABA transporter", "value": 240, "unit": "µM"}]}, {"smiles": "CC(=O)N[C@@H]1CCNC[C@@H]1C(=O)O", "values": [{"measurement": "pKa", "setting": "[1]", "value": 3.2}, {"measurement": "pKa", "setting": "[2]", "value": 9.7}, {"measurement": "IC50", "setting": "[3]", "value": "> 100", "unit": "µM"}, {"measurement": "IC50", "setting": "GABA transporter", "value": "> 300", "unit": "µM"}]}, {"smiles": "O=C(O)[C@H]1CNCC[C@@H]1O", "values": [{"measurement": "pKa", "setting": "[1]", "value": 3.1}, {"measurement": "pKa", "setting": "[2]", "value": 9.4}, {"measurement": "IC50", "setting": "[3]", "value": "> 100", "unit": "µM"}, {"measurement": "IC50", "setting": "GABA transporter", "value": 203, "unit": "µM"}]}, {"smiles": "O=C(O)[C@H]1CNCC[C@H]1O", "values": [{"measurement": "pKa", "setting": "[1]", "value": 3.4}, {"measurement": "pKa", "setting": "[2]", "value": 10}, {"measurement": "IC50", "setting": "[3]", "value": "> 100", "unit": "µM"}, {"measurement": "IC50", "setting": "GABA transporter", "value": 11, "unit": "µM"}]}, {"smiles": "O=C(O)[C@@H]1CCNC[C@H]1O", "values": [{"measurement": "pKa", "setting": "[1]", "value": 3.6}, {"measurement": "pKa", "setting": "[2]", "value": 9.3}, {"measurement": "IC50", "setting": "[3]", "value": 43, "unit": "µM"}, {"measurement": "IC50", "setting": "GABA transporter", "value": "> 300", "unit": "µM"}]}, {"smiles": "O=C(O)C1CCNCC1", "note": "[ISONIPECOTIC ACID]", "values": [{"measurement": "pKa", "setting": "[1]", "value": 3.8}, {"measurement": "pKa", "setting": "[2]", "value": 10.5}, {"measurement": "IC50", "setting": "[3]", "value": 0.33, "unit": "µM"}, {"measurement": "IC50", "setting": "GABA transporter", "value": "> 300", "unit": "µM"}]}, {"smiles": "O=C(O)C1CCCNC1", "note": "(configuration not stated) [NIPECOTIC ACID]", "values": [{"measurement": "pKa", "setting": "[1]", "value": 3.9}, {"measurement": "pKa", "setting": "[2]", "value": 10.3}, {"measurement": "IC50", "setting": "[3]", "value": "> 100", "unit": "µM"}]}, {"smiles": "O=C(O)[C@@H]1CCNC[C@@H]1O", "values": [{"measurement": "pKa", "setting": "[1]", "value": 3.7}, {"measurement": "pKa", "setting": "[2]", "value": 10}, {"measurement": "IC50", "setting": "[3]", "value": 12, "unit": "µM"}, {"measurement": "IC50", "setting": "GABA transporter", "value": "> 300", "unit": "µM"}]}]}
